Laboratory results: ChEMBL document CHEMBL1137660, “Molecular and biochemical characterization of the chromosome-encoded class A beta-lactamase BCL-1 from Bacillus clausii” (Antimicrob Agents Chemother, 2007)

Key:
[1] = Ratio of Kcat for Bacillus clausii NR beta-lactamase BCL1 to Kcat for Bacillus cereus beta lactamase BcI
[2] = Ratio of Kcat to Km for Bacillus clausii NR beta-lactamase BCL1 to ratio of Kcat/Km for Bacillus anthracis beta-lactamase Bla1
[3] = Ratio of Kcat for Bacillus cereus beta-lactamase BcI to Kcat for Bacillus clausii NR beta-lactamase BCL1
[4] = target: T1, Beta-lactamase (Bacillus clausii) (UniProt A8RR46); experiment: Induction of Bacillus clausii NR beta-lactamase BCL1 activity expressed in Escherichia coli BL21 (DE3) assessed as specific activity per mg of protein at 5 ug/ml; conditions: Shouchella clausii
T1 sequence (whole entry): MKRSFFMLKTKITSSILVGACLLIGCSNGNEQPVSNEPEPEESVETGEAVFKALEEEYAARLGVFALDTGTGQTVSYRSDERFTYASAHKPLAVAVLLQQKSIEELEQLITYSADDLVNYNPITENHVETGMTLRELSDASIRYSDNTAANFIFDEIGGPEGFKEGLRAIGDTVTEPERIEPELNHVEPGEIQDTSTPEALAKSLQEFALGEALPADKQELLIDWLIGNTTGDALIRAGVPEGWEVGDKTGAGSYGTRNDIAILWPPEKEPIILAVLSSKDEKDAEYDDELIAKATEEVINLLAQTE
Outline: (§1)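 Induction in B. clausii NR and ATCC 21537 cultures using cefoxitin at 1 to 5 μg/ml as inducer. β-Lactamase activity of extracts read with 100 μM penicillin G as substrate and expressed per mg protein.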

[5] = target: T1, Beta-lactamase (Bacillus clausii); experiment: Induction of Bacillus clausii ATCC 21537 beta-lactamase BCL1 activity expressed in Escherichia coli BL21 (DE3) assessed as specific activity per mg of protein at 5 ug/ml; conditions: Shouchella clausii; outline: as §1
[6] = target: T1, Beta-lactamase (Bacillus clausii); experiment: Activity of Bacillus clausii NR beta-lactamase BCL1 expressed in Escherichia coli BL21 (DE3) assessed as specific activity per mg of protein at 100 uM; conditions: Shouchella clausii
Outline: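 Enzyme from E. coli BL21(DE3)(pET-BCL-1), induced with 0.4 mM IPTG at 37°C for 5 h in TS broth with amoxicillin and kanamycin. Cells were sonicated. Enzyme purified by S-Sepharose (50 mM phosphate, pH 6.5) then Q-Sepharose (20 mM Tris-HCl, pH 9; 0–1 M NaCl gradient). Protein by DC assay. Activity read with 100 μM cephalothin as substrate.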

SMILES | fold change (FC) [1] | fold change (FC) [2] | other results
CO/N=C(\C(=O)N[C@@H]1C(=O)N2C(C(=O)O)=C(COC(N)=O)CS[C@H]12)c1ccco1 | 100 | – | –
CC1(C)S[C@@H]2[C@H](NC(=O)Cc3ccccc3)C(=O)N2[C@H]1C(=O)O | – | 10 | Ratio [3]: 200
CC1(C)S[C@@H]2[C@H](NC(=O)[C@H](N)c3ccc(O)cc3)C(=O)N2[C@H]1C(=O)O | – | 10 | –
CC1(C)S[C@@H]2[C@H](NC(=O)[C@H](C(=O)O)c3ccsc3)C(=O)N2[C@H]1C(=O)O | – | 10 | –
CO[C@@]1(NC(=O)Cc2cccs2)C(=O)N2C(C(=O)O)=C(COC(N)=O)CS[C@@H]21 | – | – | Activity [4]: 500 U; Activity [5]: 500 U
CCN1CCN(C(=O)N[C@@H](C(=O)N[C@@H]2C(=O)N3[C@@H]2SC(C)(C)[C@@H]3C(=O)O)c2ccccc2)C(=O)C1=O | – | 10 | –
O=C(Cc1cccs1)N[C@@H]1C(=O)N2C(C(=O)[O-])=C(C[n+]3ccccc3)CS[C@H]12 | – | 2 | –
CO/N=C(\C(=O)N[C@@H]1C(=O)N2C(C(=O)O)=C(COC(C)=O)CS[C@H]12)c1csc(N)n1 | 100 | – | –
CO/N=C(\C(=O)N[C@@H]1C(=O)N2C(C(=O)[O-])=C(C[n+]3cccc4c3CCC4)CS[C@H]12)c1csc(N)n1 | 500 | – | –
CC(=O)OCC1=C(C(=O)O)N2C(=O)[C@@H](NC(=O)Cc3cccs3)[C@H]2SC1 | 100 | – | Activity [6]: 35 U
